One assay concerns STAC3 W284S. Kind of assay: ITC, II–III loop with STAC3 W284S. The format is binding, human. To be noted: 25 °C, pH 7.4, NAM mutant W284S.
The subject of the next assay is human CaV1.2. Kind of assay: CaV1.2 inactivation. Conditions: Xenopus oocytes, two-electrode voltage clamp, Ba^2+ or Ca^2+ solution. Type of assay: cell-based. In a few lines: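 Human CaV1.2 α1c (splice variant a1c77) cRNA (8.2–10.9 ng) was co-injected with rabbit β1 (11.7–15.5 ng), with optional rabbit α2δ (11.7 ng) and human STAC3 isoform a (9.8–13.0 ng). Oocytes were held at 18 °C in OR3 (pH 7.6) and recorded 3–4 d later. BAPTA was pre-injected; perfusate was 40 mM Ba2+ or Ca2+, pH 7.4. P/4 leak subtraction; two-tailed unpaired t test.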

Assay [1] concerns the target T1, STAC3 tandem SH3 domains (residues 245–364) (human, UniProt Q96MF2-1 245-364).
T1 sequence (looked up): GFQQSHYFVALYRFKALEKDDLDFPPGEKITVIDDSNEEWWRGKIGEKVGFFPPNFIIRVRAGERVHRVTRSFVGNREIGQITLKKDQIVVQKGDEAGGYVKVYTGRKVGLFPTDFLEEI
The assay can be described thus: ITC.

The target of assay [2] is T2, STAC2 tandem SH3 domains (residues 296–411) (human, UniProt Q6ZMT1 296-411).
T2 sequence (looked up): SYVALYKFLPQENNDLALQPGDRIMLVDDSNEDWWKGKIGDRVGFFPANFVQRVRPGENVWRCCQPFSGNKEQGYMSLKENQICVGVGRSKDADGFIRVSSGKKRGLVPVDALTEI
Kind of assay: ITC.

The target in assay [3] is T3, STAC1 tandem SH3 domains (residues 288–402) (human, UniProt Q99469 288-402).
T3 sequence (looked up): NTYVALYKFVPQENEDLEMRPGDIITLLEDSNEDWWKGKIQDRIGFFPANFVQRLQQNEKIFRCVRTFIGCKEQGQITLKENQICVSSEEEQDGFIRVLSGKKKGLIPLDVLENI
The assay can be described thus: ITC.

The test system of another assay is stac^−/− myotubes. Conditions: ref [16], cited from earlier work.
In assay [4] the test system is skeletal muscle CaV1.1 complex. Conditions: STAC3 W284S; ref [18]; listed as NAM mutation; cited from earlier work.
The target of assay [5] is T4, STAC2 tandem SH3 domains with Gln-306 mutated to Leu (human, UniProt Q6ZMT1 296-411, Gln-306 to Leu).
T4 sequence (looked up): T2 sequence (looked up) with Q11L
The assay can be described thus: ITC.

In the next assay the test system is CaV1.2. Conditions: ref [15]; cited from earlier work.

Changes are numbered by the printed parent chain. In names and notes the source's numbering stands. Entries after “also recorded” stand apart in the source; their conditions may differ.

Consider “CaV1.1 728–775: fragment 728–775 of the CaV1.1 II–III loop (core II–III loop) (NVNEVKDPYPSADFPGDDEEDEPEIPLSPRPRPLAELQLKEKAVPIPE; left off: His6, end not stated, cleaved | maltose-binding protein, end not stated, cleaved)”, for which the “interaction detected by ITC” value in the assay with STAC3 W284S is on record as “no longer able to detect an interaction”; in the assay with STAC3 W284S (listed as II–III loop peptide) it was “decreases the affinity to levels below detection”.
As for “IPRAAA: mutation at the binding interface tested for CaV1.2 inactivation (NVNEVKDPYPSADFPGDDEEDEPEAALSPAPRPLAELQLKEKAVPIPE; left off: His6, end not stated, cleaved | maltose-binding protein, end not stated, cleaved)”, the “effect on slowing of CaV1.2 inactivation induced by STAC3” value (“effect on slowing” for short) with human CaV1.2 is listed as “neither mutations at the binding interface (W284S or IPRAAA) nor an outright deletion of both SH3 domains affected the slowing of inactivation”.

B1: deletion of both SH3 domains: truncated STAC3 missing both SH3 domain (1–244) (protein, UniProt Q96MF2 1-244, looked up, fragment)
chain: MTEKEVLESPKPSFPAETRQSGLQRLKQLLRKGSTGTKEMELPPEPQANGEAVGAGGGPIYYIYEEEEEEEEEEEEPPPEPPKLVNDKPHKFKDHFFKKPKFCDVCARMIVLNNKFGLRCKNCKTNIHEHCQSYVEMQRCFGKIPPGFHRAYSSPLYSNQQYACVKDLSAANRNDPVFETLRTGVIMANKERKKGQADKKNPVAAMMEEEPESARPEEGKPQDGNPEGDKKAEKKTPDDKHKQP
As for B1, the “effect on slowing” value in the assay with human CaV1.2 is “neither mutations at the binding interface (W284S or IPRAAA) nor an outright deletion of both SH3 domains affected the slowing of inactivation; also recorded: still resulted in slower inactivation”.
Consider NVNEVKDPYPSADFPGDDEEDEPEIPLSPRPRPLAELQLKEKAVPIPE (domain or fragment, human, UniProt Q13698 728-775, looked up) [CaV1.1 728–775 (core II–III loop)], for which the “fold higher affinity than STAC2” value in assay [1] was roughly 2.2 fold; in [3], roughly 2.4 fold. In addition, the Kd in [2] amounted to 1.85 µM.

B2: W284S: STAC3 disease mutation linked to Native American myopathy (protein)
chain: MTEKEVLESPKPSFPAETRQSGLQRLKQLLRKGSTGTKEMELPPEPQANGEAVGAGGGPIYYIYEEEEEEEEEEEEPPPEPPKLVNDKPHKFKDHFFKKPKFCDVCARMIVLNNKFGLRCKNCKTNIHEHCQSYVEMQRCFGKIPPGFHRAYSSPLYSNQQYACVKDLSAANRNDPVFETLRTGVIMANKERKKGQADKKNPVAAMMEEEPESARPEEGKPQDGNPEGDKKAEKKTPDDKHKQPGFQQSHYFVALYRFKALEKDDLDFPPGEKITVIDDSNEESWRGKIGEKVGFFPPNFIIRVRAGERVHRVTRSFVGNREIGQITLKKDQIVVQKGDEAGGYVKVYTGRKVGLFPTDFLEEI
modifications: left off: His6, end not stated, cleaved | maltose-binding protein, end not stated, cleaved
On to B2, for which the “effect on slowing” value with human CaV1.2 is “neither mutations at the binding interface (W284S or IPRAAA) nor an outright deletion of both SH3 domains affected the slowing of inactivation”. For the same molecule, in the assay with stac^−/− myotubes (STAC3 W284S (NAM mutation)), the “effect on EC coupling” value is “diminished EC coupling; also recorded: large reduction in EC coupling”. The “effect on depolarization-induced calcium release” value with stac^−/− myotubes (reconstituted stac^−/− myotubes, [17]) is “drastic reduction in depolarization-induced calcium release”. Moreover, the “recruitment of STAC3 into the skeletal muscle CaV1.1 complex / interaction with CaV1.1” value in [4] was “did not appear to abolish the interaction between CaV1.1 and STAC3”.
Molecule EDEPEIPLSPRPRP (peptide, UniProt Q13698 747-760, looked up) [CaV1.1 747–760 (minimal peptide)] showed a Kd in [1] of 10.6 µM. In assay [5], the “fold lower affinity than wild type” value is roughly 2 fold.

B3: STAC3: human STAC3 isoform a (NP_659501.1) (protein)
chain: T1 sequence (looked up)
modifications: left off: His6, end not stated, cleaved | maltose-binding protein, end not stated, cleaved
Consider B3, for which the “effect on inactivation of CaV1.2” value with CaV1.2 is on record as “dramatic reduction in the speed of inactivation”.

(Values after PMC5692558 (Proceedings of the National Academy of Sciences of the …, 2017).)
